Results published in ChEMBL document CHEMBL1123190, “Synthesis and biological evaluation of cyclic analogues of 1-carnitine as potential agents in the treatment of myocardial ischemia” (J Med Chem, 1986).
“And” between values parts separate entries of the source, which are not always exact repeats. Equal values may be shown once.

molecular target: T1, Mitochondrial carnitine/acylcarnitine carrier protein (Rattus norvegicus) (UniProt P97521); assay: Affinity of compound towards the carnitine/acylcarnitine translocase was determined by monitoring the efflux of [14C]L-carnitine from isolated rat heart mitochondria
T1 sequence (whole entry): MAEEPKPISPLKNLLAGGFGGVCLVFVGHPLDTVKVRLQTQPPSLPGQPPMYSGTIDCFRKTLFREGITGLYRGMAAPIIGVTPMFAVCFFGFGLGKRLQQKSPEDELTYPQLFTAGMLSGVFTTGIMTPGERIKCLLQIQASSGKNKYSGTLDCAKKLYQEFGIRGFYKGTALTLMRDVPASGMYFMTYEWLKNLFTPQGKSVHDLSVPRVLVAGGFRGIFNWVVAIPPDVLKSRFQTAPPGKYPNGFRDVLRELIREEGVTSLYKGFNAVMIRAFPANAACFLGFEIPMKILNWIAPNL
Method in brief: (§1)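 Isolated rat heart mitochondria (differential centrifugation) in 200 mM D-mannitol/50 mM Tris-HCl pH 7.4 with rotenone, oligomycin and antimycin A were loaded with l-carnitine plus [14C]-l-carnitine for 3 min at 28 °C, then washed. Compound at 3 or 50 mM, or water control, was added; efflux ran 1 min on ice and was quenched with mersalyl. Supernatant was scintillation-counted, and % efflux was calculated against control and total radioactivity. Mean of three.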

Compound	Experimental DPM
C[N+]1(C)CCC[C@H]1C(=O)[O-]	5570
CCCCCCCCCCCCCCCC(=O)O[C@@H]1C[C@@H](C(=O)O)[N+](C)(C)C1	5890 and 8870
NCC(O)CC(=O)O (stereo not given)	4220
CCCCCCCCCCCCCCCC(=O)OC(CN)CC(=O)O (stereo not given)	3470

More lines, now with the values ahead:

Experimental DPM	Compound
5350	O=C(O)[C@@H]1C[C@@H](O)CN1
4130	O=C(O)C1CCCNC1 (stereo not given)
4280	O=C(O)C1CCCCN1 (stereo not given)
5050	O=C(O)[C@@H]1CCCN1

molecular target: T1, Mitochondrial carnitine/acylcarnitine carrier protein (Rattus norvegicus); assay: Affinity of compound towards the carnitine/acylcarnitine translocase was determined by monitoring the efflux of [14C]L-carnitine from isolated rat heart mitochondria at 3 mM conc.; method in brief: as §1

Compound	Experimental DPM	Total DPM	Trans
C[N+]1(C)CCCC(C(=O)O)C1 (stereo not given)	4030	10900	0%
C[N+]1(C)CCC[C@H]1C(=O)[O-]	–	12200	3.17%
C[N+](C)(C)CC(O)CC(=O)[O-] (stereo not given)	11800	12200	94.2%

Results, then the compound that gave them:

Experimental DPM	Total DPM	Trans	Compound
4930	12200	3.16%	C[N+]1(C)C[C@H](O)C[C@H]1C(=O)O
3850	10900	0%	C[N+]1(C)CCCCC1C(=O)O (stereo not given)
4170	10900	0%	C[N+](C)(C)[C@@H]1CCCC[C@H]1C(=O)O
